Assay results from the RNAGym collection of RNA variant scans (doi:10.1038/nmeth.2970).

B1: NELF-E aptamer (parent)
chain: CCCAACGACUGCCGAGCGAGAUUACGCUUGAGCGCCCCACUGAGGAUGCCCACGGGCGAUUGGGGCACGG

Variants of: B1
Test: HiTS-RAP
Conditions: with NELF-E (Drosophila)
Method in brief: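 Aptamer DNA templates bearing a T7 promoter and a ter site were sequenced on an Illumina GAIIx flowcell. T7 RNA polymerase then transcribed them in situ, and GST-Tus halted transcription over 30 minutes at 37°C. After a 30-minute room-temperature equilibration with NELF-E-mOrange at 0.064 to 1000 nM in HEPES binding buffer, clusters were imaged, using only the first binding curve. Intensities normalised to sequencing intensity were averaged per sequence and fitted with weighted Hill fits to give Kd, retaining only fits whose variance stayed under 1,000,000.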

Row | Variant | Kd [nM]
1 | CCCAACGAGUGCCGAGCGAGAUUACGCUUGAGCACCCCACUGAGGAUGCCCACGGGCGAUUGGGGCACGG | 9.14
2 | CCCAACGAGUGCCGAGCGAGAUUACGCUUGAGCGCCCCACUGAGGAUGCCCACGGUCGAUUGGGGCACGG | 6.71
3 | CCCAACGAGUGCCGAGCGAGAUUACGCUUGAGCGCCCCACUGAGGAUGCCCACGGACGAUUGGGGCACGG | 7.64
4 | CCCAACGAGUGCCGAGCGAGAUUACGCUUGAGCGCCCCACUGAGGAUGCCCACGGGCGAUUGGGUCACGG | 7.11
5 | CCCAACGAGUGCCGAGCGAGAUUACGCUUGAGCGCCCCACUGAGGAUGCCCACGGGCGAUUGGGACACGG | 4.83
6 | CCCAACGAGUGCCGAGCGAGAUUACGCUUGAGCGCCCCACUGAGGAUGCCCACGGGCGAUUGGGCCACGG | 16.4
7 | CCCAACGAGUGCCGAGCAAGAUUACGCUUGAGCGCCCCACUGAGGAUGCCCACGGGCGAUUGGGGCACGG | 6.15
8 | CCCAACGAGUGCCGAGCUAGAUUACGCUUGAGCGCCCCACUGAGGAUGCCCACGGGCGAUUGGGGCACGG | 6.65
9 | CCCAACGAGUGCCUAGCGAGAUUACGCUUGAGCGCCCCACUGAGGAUGCCCACGGGCGAUUGGGGCACGG | 6.47
10 | CCCAACGAGUGCCAAGCGAGAUUACGCUUGAGCGCCCCACUGAGGAUGCCCACGGGCGAUUGGGGCACGG | 6.55
11 | CCCAACGAGUGCCGAGCGAGAUUACGCUUGAGCGCCCCACUGAGGAUGCCCAUGGGCGAUUGGGGCACGG | 4.66
12 | CCCAACGAGUACCGAGCGAGAUUACGCUUGAGCGCCCCACUGAGGAUGCCCACGGGCGAUUGGGGCACGG | 6.35
13 | CCCAACGAGUUCCGAGCGAGAUUACGCUUGAGCGCCCCACUGAGGAUGCCCACGGGCGAUUGGGGCACGG | 6
14 | CCCAACGAGUGCCGAGCGAGAUUACGCUUGAACGCCCCACUGAGGAUGCCCACGGGCGAUUGGGGCACGG | 4.88
15 | CCCAACGAUUGCCGAGCGGGAUUACGCUUGAGCGCCCCACUGAGGAUGCCCACGGGCGAUUGGGGCACGG | 5.01
16 | CCCAACGAGUGCCGAGCGAGAUUACGCUUGAGCGCCCCACUGAGGAUGCCCACGGGCGAUUGGGGUACGG | 5.54
17 | CCCAACGAGUGCCGAGCGAGAUUACGCUUGAGCGCCCCACUAAGGAUGCCCACGGGCGAUUGGGGCACGG | 56.8
18 | CCCAACGAGUGCCGAGCGAGAUUACGCUUGAGCGCCCCACUUAGGAUGCCCACGGGCGAUUGGGGCACGG | 7.6
19 | CCCAACGAGUGCCGAGCGAGAUUACGCUAGAGCGCCCCACUGAGGAUGCCCACGGGCGAUUGGGGCACGG | 6.02
20 | CCCAACGAGUGCCGAGCGAGAUUACGCUCGAGCGCCCCACUGAGGAUGCCCACGGGCGAUUGGGGCACGG | 6.28
21 | CCCAACGAGUGCCGAGCGAGAUUACGCUGGAGCGCCCCACUGAGGAUGCCCACGGGCGAUUGGGGCACGG | 5.58
22 | CCCAACGAGUGCCGAGCGAGAUUACGCUUGAGCGCCCCACUGAGGAUGCCCACGGGUGAUUGGGGCACGG | 7.56
23 | CCCAACGAUUGCCGAGCGAGAUUACGCUUGAGCGCCCCACUGAGGAUGCCCACGGGCGAUUGGGGCACGG | 5.19
24 | CCCAACGAGUGCCGAGCGAGAUUACGCUUGAGCGCCCCACUGAGGAUGCCCACGGGCGAUUGGAGCACGG | 8.13
25 | CCCAACGAGUGCCGAGCGAGAUUACGCUUGAGCGCCCCACUGAGGAUGCCCACGGGCGAUUGGUGCACGG | 8.07
26 | CCCAACGAGUGCCGAGCGAGAUUACGCUUGAGCGCCCCACUGAGGAUGCCCACGGGCGAUUGGCGCACGG | 5.75

Row | Variant | Kd [nM]
27 | CCCAACGAGUGCCGAGCGAGAUUACGCUUGAGCGCCCCACUGAGGAUACCCACGGGCGAUUGGGGCACGG | 8.11
28 | CCCAACGAUUGGCGAGCGAGAUUACGCUUGAGCGCCCCACUGAGGAUGCCCACGGGCGAUUGGGGCACGG | 6.92
29 | CCCAACGAGUGCCGAGCGAGAUUACGCUUGAGCGCCCCACAGAGGAUGCCCACGGGCGAUUGGGGCACGG | 79.4
30 | CCCAACGAGUGCCGAGCGAGAUUACGCUUGAGCGCCCCACCGAGGAUGCCCACGGGCGAUUGGGGCACGG | 80.7
31 | CCCAACGAGUGCCGAGCGAGAUUACGCUUGAGCGCCCCACGGAGGAUGCCCACGGGCGAUUGGGGCACGG | 6.14
32 | CCCAACGAGUGCCGAGCGAGAUUACGCUUGAGCGCCCCACUGAGUAUGCCCACGGGCGAUUGGGGCACGG | 5.69
33 | CCCAACGAGUGCCGAGCGAGAUUACGCUUGAGCGCCCCACUGAGAAUGCCCACGGGCGAUUGGGGCACGG | 35.6
34 | CCCAACGAGUGCCGAACGAGAUUACGCUUGAGCGCCCCACUGAGGAUGCCCACGGGCGAUUGGGGCACGG | 5.72
35 | CCCAACGAGUGCCGAUCGAGAUUACGCUUGAGCGCCCCACUGAGGAUGCCCACGGGCGAUUGGGGCACGG | 6.45
36 | CCCAACGAGUGCCGAGCGAGAUUACGCUUGAGCGCCCCACUGAUGAUGCCCACGGGCGAUUGGGGCACGG | 9.09
37 | CCCAACGAGUGCCGAGCGAGAUUACGCUUGAGCGCCCCACUGAAGAUGCCCACGGGCGAUUGGGGCACGG | 17.8
38 | CCCAACGAGUGCCGAGCGAGAGUACGCUUGAGCGCCCCACUGAGGAUGCCCACGGGCGAUUGGGGCACGG | 5.5
39 | CCCAACGAGUGCCGAGCGAGACUACGCUUGAGCGCCCCACUGAGGAUGCCCACGGGCGAUUGGGGCACGG | 6.33
40 | CCCAACGAGUGCCGAGCGAGAUUACGCUUUAGCGCCCCACUGAGGAUGCCCACGGGCGAUUGGGGCACGG | 6.64
41 | CCCAACGAGUGCCGAGCGAGAUUACGCUUAAGCGCCCCACUGAGGAUGCCCACGGGCGAUUGGGGCACGG | 4.33
42 | CCCAACGAGUGCCGAGCGAGAUUACGCUUGAGCGCCCCACUGAGGAUGCCCACUGGCGAUUGGGGCACGG | 6.83
43 | CCCAACGAGUGCCGAGCGAGAUUACGCUUGAGCGCCCCACUGAGGAUGCCCACAGGCGAUUGGGGCACGG | 17
44 | CCCAACGAGAGCCGAGCGAGAUUACGCUUGAGCGCCCCACUGAGGAUGCCCACGGGCGAUUGGGGCACGG | 6.51
45 | CCCAACGAGGGCCGAGCGAGAUUACGCUUGAGCGCCCCACUGAGGAUGCCCACGGGCGAUUGGGGCACGG | 5.46
46 | CCCAACGAGCGCCGAGCGAGAUUACGCUUGAGCGCCCCACUGAGGAUGCCCACGGGCGAUUGGGGCACGG | 5.98
47 | CCCAACGAGUGCCGAGCGAGAUUACGCUUGAGCGCCCCACUGAGGAUGCCCACGAGCGAUUGGGGCACGG | 10.3
48 | CCCAACGAGUGCCGAGCGAGAUUACGCUUGAGCGCCCCACUGAGGAUGCCCACGUGCGAUUGGGGCACGG | 8.84
49 | CCCAACGAGUGCCGAGCGAGAUUACGCUUGAGCGCCCCACUGAGGAUGUCCACGGGCGAUUGGGGCACGG | 23.1
50 | CCCAACGAGUGCCGAGCGAGAUUACGCUUGAGCGCCCCACUGAGGAUGCCUACGGGCGAUUGGGGCACGG | 8.2
51 | CCCAACGAGUGCCGAGCGAGAUUACGCUUGAGCGCCCCACUGAGGAUGCCAACGGGCGAUUGGGGCACGG | 8.9
52 | CCCAACGAUUGCCGAGCGAGAUUGCGCUUGAGCGCCCCACUGAGGAUGCCCACGGGCGAUUGGGGCACGG | 5.62

Row | Variant | Kd [nM]
53 | CCCAACGAGUGCCGAGCGAGAUUACGCUUGAGCGCCCCACUGAGGAUGCCCACGGGCGAUAGGGGCACGG | 35.2
54 | CCCAACGAGUGCCGAGCGAGAUUACGCUUGAGCGCCCCACUGAGGAUGCCCACGGGCGAUCGGGGCACGG | 89.2
55 | CCCAACGAGUGCCGAGCGAGAUUACGCUUGAGCGCCCCACUGAGGAUGCCCACGGGCGAUUGUGGCACGG | 10.3
56 | CCCAACGAGUGCCGAGCGAGAUUACGCUUGAGCGCCCCACUGAGGAUGCCCACGGGCGAUUGAGGCACGG | 15.9
57 | CCCAACGAGUGCCGAGCGAGAUUACACUUGAGCGCCCCACUGAGGAUGCCCACGGGCGAUUGGGGCACGG | 5.39
58 | CCCAACGAGUGCCGAGCGAGAUUACUCUUGAGCGCCCCACUGAGGAUGCCCACGGGCGAUUGGGGCACGG | 8.09
59 | CCCAACGAGUGCCGAGCGAGAUUACGCUUGAGCGCCCCACUGAGGAUGCACACGGGCGAUUGGGGCACGG | 23.5
60 | CCCAACGAGUGCCGAGCGAGAUUACGCUUGAGCGCCCCACUGAGGAUGCGCACGGGCGAUUGGGGCACGG | 7.4
61 | CCCAACGAGUGCCGAGCGAGAUUACGCUUGAGCGCCCCACUGAGGAUGCUCACGGGCGAUUGGGGCACGG | 13.5
62 | CCCAACGAGUGCCGAGCGAAAUUACGCUUGAGCGCCCCACUGAGGAUGCCCACGGGCGAUUGGGGCACGG | 6.64
63 | CCCAACGAGUGCCGAGCGAUAUUACGCUUGAGCGCCCCACUGAGGAUGCCCACGGGCGAUUGGGGCACGG | 7.26
64 | CCCAACGAGUGCCGAGCGAGAUGACGCUUGAGCGCCCCACUGAGGAUGCCCACGGGCGAUUGGGGCACGG | 5.35
65 | CCCAACGAGUGCCGAGCGAGAUAACGCUUGAGCGCCCCACUGAGGAUGCCCACGGGCGAUUGGGGCACGG | 6.12
66 | CCCAACGAGUGCCGAGCGAGAUCACGCUUGAGCGCCCCACUGAGGAUGCCCACGGGCGAUUGGGGCACGG | 4.37
67 | CCCAACGAGUGCCGAGCGAGAUUACGCUUGAGCGCCCCACUGAGGAUGCCCACGGGCGAUUAGGGCACGG | 26.9
68 | CCCAACGAGUGCCGAGCGAGAUUACGCUUGAGCGCCCCACUGAGGAUGCCCACGGGCGAUUUGGGCACGG | 10
69 | CCCAACGAGUGCCGAGCGAGAUUACGCAUGAGCGCCCCACUGAGGAUGCCCACGGGCGAUUGGGGCACGG | 5.64
70 | CCCAACGAGUGCCGAGCGAGAUUACGCGUGAGCGCCCCACUGAGGAUGCCCACGGGCGAUUGGGGCACGG | 6.8
71 | CCCAACGAGUGCCGAGCGAGAUUACGCCUGAGCGCCCCACUGAGGAUGCCCACGGGCGAUUGGGGCACGG | 9.43
72 | CCCAACGAUUGCGGAGCGAGAUUACGCUUGAGCGCCCCACUGAGGAUGCCCACGGGCGAUUGGGGCACGG | 5.59
73 | CCCAACGAUUGCUGAGCGAGAUUACGCUUGAGCGCCCCACUGAGGAUGCCCACGGGCGAUUGGGGCACGG | 5.14
74 | CCCAACGAGUGCCGAGCGAGAUUACGCUUGAGCGCCCCACUGAGGAUGCCCACGGGCGAGUGGGGCACGG | 6.72
75 | CCCAACGAGUGCCGAGCGAGAUUACGCUUGAGCGCCCCACUGAGGAUGCCCACGGGCGACUGGGGCACGG | 11.4
76 | CCCAACGAGUGCCGAGCGAGAUUACGCUUGAGCGCCCCACUGAGGAGGCCCACGGGCGAUUGGGGCACGG | 5.29
77 | CCCAACGAGUGCCGAGCGAGAUUACGCUUGAGCGCCCCACUGAGGAAGCCCACGGGCGAUUGGGGCACGG | 11.9
